Experimental data collected from several papers.
CDK7 with cyclin H: Cyclin-dependent kinase 7, with cyclin H (CDK7, Homo sapiens, UniProt P50613)
MEP1B: Meprin A subunit beta (MEP1B, Homo sapiens, UniProt Q16820)
PDE4D: 3',5'-cyclic-AMP phosphodiesterase 4D (PDE4D, Homo sapiens, UniProt Q08499)
HDAC6: Protein deacetylase HDAC6 (HDAC6, Homo sapiens, UniProt Q9UBN7)
KCNK9: Potassium channel subfamily K member 9 (KCNK9, Homo sapiens, UniProt Q9NPC2)
F2: Prothrombin (F2, Homo sapiens, UniProt P00734)
Dihydroorotate dehydrogenase, mitochondrial, putative: Dihydroorotate dehydrogenase, mitochondrial, putative (Plasmodium vivax, UniProt A5K1N1)
GRM7: Metabotropic glutamate receptor 7 (GRM7, Homo sapiens, UniProt Q14831)

O=c1cc(-c2ccccc2)oc2ccc3ccccc3c12 — IC50 (CDK7 with cyclin H; enzyme activity, inhibitor, ADP detection): 2.97 µM
COc1cc(N2CCN(C)CC2)ccc1Nc1ncc2c(n1)N(C)c1ccccc1C(=O)N2 — IC50 (Mitogen-activated protein kinase 7 (MAPK7, Homo sapiens, UniProt Q13164); enzyme activity, inhibitor, radiometric): 1.2 µM
O=C(CCN(Cc1ccc2c(c1)OCO2)Cc1ccc(Cl)c(O)c1F)NO — IC50 (MEP1B; enzyme activity, inhibitor): 0.146 µM
COc1ccc([C@@H]2CN(C(=O)[C@@H](O)CO)C[C@@]2(C)[C@@H](C)O)cc1OC1CN(c2ccc(C)cn2)C1 — IC50 (PDE4D; enzyme activity, inhibitor): 0.00014 µM
CCCON(Cc1ccc(C(=O)NO)cc1)C(=O)Nc1ccccc1 — IC50 (HDAC6; enzyme activity, inhibitor, fluorescence): 0.02 µM
CCOC(=O)C1=C(C)NC(C)=C(C(=O)OC)C1c1cccc([N+](=O)[O-])c1 (stereo not drawn) — IC50 (KCNK9; ion flux, inhibitor): > 30 µM
COc1cc(/C=C2\SC(=O)NC2=O)cc(F)c1OCCNc1nc2c(cnn2C2CCCC2)c(=O)[nH]1 — IC50 (PDE4D; enzyme activity, inhibitor): 0.765 µM
CC(C)n1c(/C=C/C(O)CC(O)CC(=O)O)c(-c2ccc(F)cc2)c2ccccc21 (stereo not drawn) — IC50 (3-hydroxy-3-methylglutaryl-coenzyme A reductase (HMGCR, Homo sapiens, UniProt P04035); enzyme activity, inhibitor, absorbance): 0.173 µM
Cc1nc2ccccc2n1Cc1cc(F)c(C(=O)NO)c(F)c1 — IC50 (HDAC6; enzyme activity, inhibitor): 0.946 µM
O=C(O)[C@H]1O[C@@H](O[C@H]2[C@H](O)[C@@H](NS(=O)(=O)O)[C@@H](OCCNS(=O)(=O)O)O[C@@H]2COS(=O)(=O)O)[C@H](O)[C@@H](O)[C@@H]1O[C@H]1O[C@H](COS(=O)(=O)O)[C@@H](O)[C@H](O)[C@H]1NS(=O)(=O)O — IC50 (Coagulation factor X (F10, Bos taurus, UniProt P00743); enzyme activity, inhibitor, absorbance): > 2 µM
C[C@@H]1O[C@H](OP(=O)(O)OP(=O)(O)OC[C@H]2O[C@@H](n3cnc4c(=O)[nH]c(N)nc43)[C@H](O)[C@@H]2O)[C@@H](F)[C@H](O)[C@@H]1O — IC50 (Alpha-(1,3)-fucosyltransferase 7 (FUT7, Homo sapiens, UniProt Q11130); cell-free assay): ~2.5 µM
O=C(NO)c1ccc(Cn2c(C(F)(F)F)nc3ccccc32)cc1 — IC50 (HDAC6; enzyme activity, inhibitor): 0.01 µM
N#Cc1nc(NCc2cccc(-c3cn(S(=O)(=O)c4ccccc4)c4ccccc34)c2)c2ncn(CCCO)c2n1 — IC50 (Cathepsin B-like cysteine protease (Trypanosoma brucei, UniProt Q6R7Z5); enzyme activity, inhibitor): > 15 µM
CC(C)C[C@H](NC(=O)[C@H]1O[C@@H]1C(=O)O)C(=O)NCCCCN=C(N)N — IC50 (Calpain-1 catalytic subunit (CAPN1, Homo sapiens, UniProt P07384); enzyme activity, inhibitor): 0.0309 µM
COc1cc(/C=N/n2c(C)nc3ccc(C)cc3c2=O)ccc1OCc1ccccc1 — IC50 (F2; enzyme activity, inhibitor): 26.6 µM
Cc1nc(NC2CCc3cc(Br)ccc3C2)c2c(C)noc2n1 (stereo not drawn) — IC50 (Dihydroorotate dehydrogenase, mitochondrial, putative; enzyme activity, inhibitor, absorbance): 0.15 µM
NC(=O)c1cccc(-c2cccc(OC(=O)NC3CCCCC3)c2)c1 — IC50 (Liver carboxylesterase 1 (CES1, Homo sapiens, UniProt P23141); enzyme activity, inhibitor): 0.039 µM
OCc1ccc2c(c1C#Cc1ccc(O)cc1)C(c1ccc(O)cc1)(c1ccc(O)cc1)c1cc(O)ccc1-2 — IC50 (PDE4D; enzyme activity, inhibitor): 0.267 µM
O=C(N[C@@H](Cc1c[nH]c2ccccc12)C(=O)O)c1ccc(Cl)cc1 — IC50 (Free fatty acid receptor 3 (FFAR3, Homo sapiens, UniProt O14843); GTPγS binding, antagonist; cell membranes): > 31.6 µM
O=C(CCN(Cc1cccnc1)Cc1ccc2c(c1)OCO2)NO — IC50 (MEP1B; enzyme activity, inhibitor): 9.65 µM
C=CC(=O)Nc1ccc(N2CCC[C@@H](Nc3ncc(Cl)c(-c4c[nH]c5ccccc45)n3)C2)cc1C — IC50 (CDK7 with cyclin H; enzyme activity, inhibitor, FRET): 0.197 µM
CNC(=O)[C@H](Cc1ccccc1)NC(=O)[C@H](CC(C)C)[C@H](CSc1cccs1)C(=O)NO — IC50 (Disintegrin and metalloproteinase domain-containing protein 8 (Homo sapiens, UniProt P78325); enzyme activity, inhibitor, fluorescence): 0.046 µM
CC(C)C[C@H](NC(=O)[C@H](CCC(=O)O)NC(=O)[C@@H](NC(=O)[C@H](CO)NC(=O)[C@H](CCCCN)NC(=O)[C@H](CCC(N)=O)NC(=O)[C@H](Cc1ccc(O)cc1)NC(=O)[C@H](CCCNC(=N)N)NC(=O)[C@@H](N)CCCNC(=N)N)[C@@H](C)O)C(=O)O — IC50 (Antigen peptide transporter 1/Antigen peptide transporter 2 (Homo sapiens, UniProt Q03518+Q03519); ligand displacement): 0.1 µM
O=C(CCN(Cc1ccc2c(c1)OCO2)Cc1ccc(Cl)cc1F)NO — IC50 (MEP1B; enzyme activity, inhibitor): 0.96 µM
COCCOC(=O)C1=C(C)NC(C)=C(C(=O)OC(C)C)C1c1cccc([N+](=O)[O-])c1 (stereo not drawn) — IC50 (Potassium channel subfamily K member 18 (KCNK18, Homo sapiens, UniProt Q7Z418); ion flux, inhibitor): 17.5 µM
COc1ccc(C2=NN(C3CCCCCC3)C(=O)[C@@H]3CC=CC[C@H]23)cc1-c1ccc(C(N)=O)cc1 (relative stereo) — IC50 (PDE4D; enzyme activity, inhibitor): 0.126 µM
COc1cc(/C=N/n2c(C)nc3ccc(C)cc3c2=O)cc([N+](=O)[O-])c1O — IC50 (F2; enzyme activity, inhibitor): 210 µM
COC(=O)C1=C(C)NC(C)=C(C(=O)OCCN(C)Cc2ccccc2)C1c1cccc([N+](=O)[O-])c1 (stereo not drawn) — IC50 (KCNK9; ion flux, inhibitor): > 30 µM
CCCC[C@H](NC(=O)[C@H](C)c1c(C)[nH]c2ccc(O)cc12)c1ncc(-c2cc3ccccc3nc2OC)[nH]1 — IC50 (HDAC6; enzyme activity, inhibitor): > 45 µM
Cc1nc(Nc2ccc(C)c(Cl)c2)c2c(C)noc2n1 — IC50 (Dihydroorotate dehydrogenase, mitochondrial, putative; enzyme activity, inhibitor, absorbance): 0.26 µM
COc1cc(/C=N/n2c(C)nc3ccc(Br)cc3c2=O)ccc1OCc1ccc(Cl)cc1 — IC50 (F2; enzyme activity, inhibitor): 44.9 µM
COc1cc2c(NC3CCN(C)CC3)nc(N3CCCN(C)CC3)nc2cc1OCCCCCCN(C)C — IC50 (Histone-lysine N-methyltransferase EHMT2 (EHMT2, Homo sapiens, UniProt Q96KQ7); enzyme activity, inhibitor): 1.5 µM
COc1ccc2c(Oc3ccc4c(C(=O)Nc5ccccc5N)cccc4c3)ccnc2c1 — IC50 (Tyrosine-protein kinase SYK (SYK, Homo sapiens, UniProt P43405); enzyme activity, inhibitor): > 0.5 µM
Cc1cn([C@H]2C[C@H](N=[N+]=[N-])[C@@H](CO)O2)c(=O)[nH]c1=O — IC50 (Gag-Pol polyprotein, reverse transcriptase (gag-pol, Human immunodeficiency virus type 1 group M subtype B, UniProt P04585); enzyme activity, inhibitor, ELISA): 12.2 µM
CN(C)CC#Cc1ccc2[nH]c3c(c2c1)-c1nc(N)ncc1CCC3 — IC50 (Cyclin-dependent kinase 7 (CDK7, Homo sapiens, UniProt P50613); enzyme activity, inhibitor, radiometric): > 10 µM
CCc1ccc(/C=N/n2c(C)nc3ccc(C)cc3c2=O)s1 — IC50 (F2; enzyme activity, inhibitor): 269 µM
COc1ccc(-c2noc(-c3cc(Cl)c(F)cc3-n3cncn3)n2)cc1OC — IC50 (GRM7; calcium signal, antagonist): > 30 µM
CC(C)(C)n1nc(-c2ccc3nc(OC4CC4)ccc3c2)c(C(N)=O)c1N — IC50 (Mitogen-activated protein kinase 1 (MAPK1, Homo sapiens, UniProt P28482); cell-free assay): > 10 µM
COc1cc(NCC(=O)Nn2c(C)nc3ccc(Cl)cc3c2=O)cc(OC)c1OC — IC50 (F2; enzyme activity, inhibitor): 63.5 µM
O=c1cc(-c2ccc3c(c2)OCO3)oc2c1ccc1occc12 — IC50 (CDK7 with cyclin H; enzyme activity, inhibitor, ADP detection): > 100 µM
COc1ccc(-c2coc(-c3cc(OC(F)(F)F)ccc3-n3cncn3)n2)cc1OC — IC50 (GRM7; calcium signal, antagonist): > 10 µM
CC#Cc1cncc(-c2ccc3c(c2)[C@@]2(N=C(C)C(N)=N2)[C@]2(CC[C@H](OC)CC2)C3)c1 — IC50 (Cathepsin D (CTSD, Homo sapiens, UniProt P07339); enzyme activity, inhibitor): 16.1 µM
